In ChEMBL document CHEMBL1221298, “InCl3 mediated one-pot multicomponent synthesis, anti-microbial, antioxidant and anticancer evaluation of 3-pyranyl indole derivatives” (Bioorg Med Chem Lett, 2010):
≈ marks a conversion by molar mass, not a printed value. Calls of active or inactive are those of the source. The calls are words filed in the database; no cut-off is given here.

Key:
Assay type in all cases: functional
Staphylococcus aureus [1] = assay: microbe, parasite or virus in culture; details: ATCC 9144, 24 h, read-out: IZ
Bacillus cereus [2] = assay: Antimicrobial activity against Bacillus cereus ATCC 11778 at 100 ug/ml after 24 hrs by paper disk diffusion method; details: ATCC 11778, 24 h, read-out: IZ
Escherichia coli [3] = assay: microbe, parasite or virus in culture; details: ATCC 25922, 24 h, read-out: IZ
Klebsiella pneumoniae [4] = assay: microbe, parasite or virus in culture; details: ATCC 11298, 24 h, read-out: IZ
Staphylococcus aureus [5] = assay: microbe, parasite or virus in culture; details: ATCC 9144, 24 h
Bacillus cereus [6] = assay: microbe, parasite or virus in culture; details: ATCC 11778, 24 h
Escherichia coli [7] = assay: microbe, parasite or virus in culture; details: ATCC 25922, 24 h
Klebsiella pneumoniae [8] = assay: microbe, parasite or virus in culture; details: ATCC 11298, 24 h
[9] = tested on: Radical scavenging activity; assay: Antioxidant activity assessed as DPPH radical scavenging activity at 50 ug/ml
How it was run: (§1)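 Each test sample was mixed with 1 ml DPPH in methanol, incubated at 37 °C for 30 min, and read spectrophotometrically at 517 nm with a blank reading. Scavenging % was expressed as the absorbance decrease at 517 nm relative to DPPH solution without test sample.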

[10] = tested on: Radical scavenging activity; assay: Antioxidant activity assessed as DPPH radical scavenging activity at 100 ug/ml
How it was run: as §1

[11] = tested on: Radical scavenging activity; assay: Antioxidant activity assessed as DPPH radical scavenging activity at 200 ug/ml
How it was run: as §1

[12] = tested on: Radical scavenging activity; assay: Antioxidant activity assessed as DPPH radical scavenging activity at 400 ug/ml
How it was run: as §1

[13] = tested on: Radical scavenging activity; assay: Antioxidant activity assessed as DPPH radical scavenging activity
How it was run: as §1

[14] = Antioxidant activity assessed as ABTS radical scavenging activity at 50 ug/ml
How it was run: (§2)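 Test samples at 50, 100, 200 and 400 ug/ml were each mixed with 1 ml of freshly prepared ABTS radical cation solution, adjusted to absorbance 0.7–0.9 at 734 nm. Mixtures reacted 2 h in the dark, then absorbance was read at 734 nm against a blank. Scavenging % was taken as the absorbance decrease relative to ABTS solution without test sample.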

[15] = Antioxidant activity assessed as ABTS radical scavenging activity at 100 ug/ml
How it was run: as §2

[16] = Antioxidant activity assessed as ABTS radical scavenging activity at 200 ug/ml
How it was run: as §2

[17] = Antioxidant activity assessed as ABTS radical scavenging activity at 400 ug/ml
How it was run: as §2

[18] = Antioxidant activity assessed as ABTS radical scavenging activity
How it was run: as §2

MCF7 = assay: Cytotoxicity against human MCF7 cells after 24 hrs by MTT assay; details: MCF7, 24 h
How it was run: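 Exponentially growing cells plated at 10⁴ cells/well and allowed to attach, then exposed to test compounds or doxorubicin (dissolved in 0.1% DMSO, diluted in medium; range 1–100) for 24 h; controls received medium with 0.1% DMSO. MTT (1 mg/ml) added for 4 h at 37 °C, formazan dissolved in DMSO, absorbance read at 540 nm; % cytotoxicity calculated from blank-corrected absorbances versus control.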

Row | SMILES | MIC (Staphylococcus aureus [5]) | MIC (Bacillus cereus [6]) | MIC (Escherichia coli [7]) | MIC (Klebsiella pneumoniae [8]) | IC50 [13] | IC50 [18] | zone of inhibition at 100 µg/mL (Staphylococcus aureus [1]) | zone of inhibition at 100 µg/mL (Bacillus cereus [2]) | zone of inhibition at 100 µg/mL (Escherichia coli [3]) | zone of inhibition at 100 µg/mL (Klebsiella pneumoniae [4]) | Activity ([9]; at 50 µg/mL) | Activity ([10]; at 100 µg/mL) | Activity ([11]; at 200 µg/mL) | Activity ([12]; at 400 µg/mL) | Activity ([14]; at 50 µg/mL) | Activity ([15]; at 100 µg/mL) | Activity ([16]; at 200 µg/mL) | Activity ([17]; at 400 µg/mL) | further results
1 | N#CC1=C(N)OC(c2c[nH]c3ccccc23)=C(C#N)C1c1cccc(Br)c1 (centres undefined) | 27.5 µg/mL (≈ 65.9 µM) | 24 µg/mL (≈ 57.5 µM) | 30.2 µg/mL (≈ 72.4 µM) | 26.3 µg/mL (≈ 63 µM) |  |  | 16 mm | 14 mm | 14 mm | 14 mm |  |  |  |  |  |  |  |  | Activity [9]: inactive; Activity [10]: inactive; Activity [11]: inactive; Activity [12]: inactive; Activity [13]: inactive; Activity [14]: inactive; Activity [15]: inactive; Activity [16]: inactive; Activity [17]: inactive; Activity [18]: inactive
2 | O=C(O)c1cn(C2CC2)c2cc(N3CCNCC3)c(F)cc2c1=O [CIPROFLOXACIN] | 0.2 µg/mL (≈ 0.604 µM) | 0.3 µg/mL (≈ 0.905 µM) |  | 0.1 µg/mL (≈ 0.302 µM) |  |  | 26 mm | 25 mm | 27 mm | 26 mm |  |  |  |  |  |  |  |  | 
3 | COc1cccc2c1C(=O)c1c(O)c3c(c(O)c1C2=O)C[C@@](O)(C(=O)CO)C[C@@H]3O[C@H]1C[C@H](N)[C@H](O)[C@H](C)O1 [DOXORUBICIN] |  |  |  |  |  |  |  |  |  |  |  |  |  |  |  |  |  |  | GI50 (MCF7): 20 nM; TGI (MCF7): 210 nM
4 | O=C1O[C@H]([C@@H](O)CO)C(O)=C1O [ASCORBIC ACID] |  |  |  |  | < 50 µg/mL | 650 µg/mL (≈ 3690 µM) |  |  |  |  | 77.2% | 79.7% | 82.3% | 85.3% | 28.8% | 29.7% | 31.5% | 33.4% | 
5 | CN(C)c1ccc(C2C(C#N)=C(N)OC(c3c[nH]c4ccccc34)=C2C#N)cc1 (centres undefined) | 23.8 µg/mL (≈ 62.4 µM) | 25.6 µg/mL (≈ 67.1 µM) | 26.7 µg/mL (≈ 70 µM) | 25.2 µg/mL (≈ 66.1 µM) | < 50 µg/mL | 900 µg/mL (≈ 2360 µM) | 18 mm | 15 mm | 17 mm | 16 mm | 72.1% | 73.1% | 74.6% | 75.7% | 14.4% | 18.5% | 20.5% | 26.7% | 
6 | N#CC1=C(N)OC(c2c[nH]c3ccccc23)=C(C#N)C1c1cccc([N+](=O)[O-])c1 (centres undefined) | 24 µg/mL (≈ 62.6 µM) | 35.4 µg/mL (≈ 92.3 µM) | 27.5 µg/mL (≈ 71.7 µM) | 25.5 µg/mL (≈ 66.5 µM) |  |  | 19 mm | 13 mm | 16 mm | 15 mm |  |  |  |  |  |  |  |  | Activity [9]: inactive; Activity [10]: inactive; Activity [11]: inactive; Activity [12]: inactive; Activity [13]: inactive; Activity [14]: inactive; Activity [15]: inactive; Activity [16]: inactive; Activity [17]: inactive; Activity [18]: inactive
7 | Cc1ccccc1C1C(C#N)=C(N)OC(c2c[nH]c3ccccc23)=C1C#N (centres undefined) | 25 µg/mL (≈ 70.9 µM) | 27.8 µg/mL (≈ 78.9 µM) | 26 µg/mL (≈ 73.8 µM) | 27.2 µg/mL (≈ 77.2 µM) | 1371.65 µg/mL (≈ 3890 µM) | > 1000 µg/mL | 16 mm | 15 mm | 16 mm | 15 mm | 25.8% | 27.4% | 28.3% | 32.5% | 10.4% | 17.2% | 21.4% | 25.7% | 
8 | N#CC1=C(N)OC(c2c[nH]c3ccccc23)=C(C#N)C1c1cc(Br)c2c(c1)OCO2 (centres undefined) | 23.5 µg/mL (≈ 50.9 µM) | 28.7 µg/mL (≈ 62.2 µM) | 27.3 µg/mL (≈ 59.2 µM) | 24.8 µg/mL (≈ 53.8 µM) | 1779.24 µg/mL (≈ 3860 µM) | > 1000 µg/mL | 19 mm | 13 mm | 17 mm | 16 mm | 20.3% | 23.8% | 25.8% | 22.8% | 5.7% | 6.4% | 10% | 12.5% | 

The next lines start with results.

Row | MIC (Staphylococcus aureus [5]) | MIC (Bacillus cereus [6]) | MIC (Escherichia coli [7]) | MIC (Klebsiella pneumoniae [8]) | IC50 [13] | IC50 [18] | SMILES | zone of inhibition at 100 µg/mL (Staphylococcus aureus [1]) | zone of inhibition at 100 µg/mL (Bacillus cereus [2]) | zone of inhibition at 100 µg/mL (Escherichia coli [3]) | zone of inhibition at 100 µg/mL (Klebsiella pneumoniae [4]) | Activity ([9]; at 50 µg/mL) | Activity ([10]; at 100 µg/mL) | Activity ([11]; at 200 µg/mL) | Activity ([12]; at 400 µg/mL) | Activity ([14]; at 50 µg/mL) | Activity ([15]; at 100 µg/mL) | Activity ([16]; at 200 µg/mL) | Activity ([17]; at 400 µg/mL) | further results
9 | 21 µg/mL (≈ 44 µM) | 24.5 µg/mL (≈ 51.3 µM) | 29.5 µg/mL (≈ 61.8 µM) | 33.4 µg/mL (≈ 70 µM) | < 50 µg/mL | 880.3 µg/mL (≈ 1840 µM) | COc1cc(Br)c(C2C(C#N)=C(N)OC(c3c[nH]c4ccccc34)=C2C#N)cc1OC (centres undefined) | 20 mm | 14 mm | 16 mm | 19 mm | 51.7% | 53.8% | 57.3% | 64.4% | 18.5% | 20.5% | 24.2% | 26.7% | 
10 | 12.4 µg/mL (≈ 33.3 µM) | 16.4 µg/mL (≈ 44 µM) | 16.5 µg/mL (≈ 44.3 µM) | 16.1 µg/mL (≈ 43.2 µM) | 467.49 µg/mL (≈ 1250 µM) | > 1000 µg/mL | N#CC1=C(N)OC(c2c[nH]c3ccccc23)=C(C#N)C1c1ccccc1Cl (centres undefined) | 24 mm | 17 mm | 21 mm | 20 mm | 27.9% | 34% | 39.6% | 45.7% | 8.5% | 10.4% | 14.5% | 21.4% | 
11 | 13.4 µg/mL (≈ 35.9 µM) | 19 µg/mL (≈ 51 µM) | 21.5 µg/mL (≈ 57.7 µM) | 17.5 µg/mL (≈ 46.9 µM) |  |  | N#CC1=C(N)OC(c2c[nH]c3ccccc23)=C(C#N)C1c1ccc(Cl)cc1 (centres undefined) | 23 mm | 18 mm | 19 mm | 18 mm |  |  |  |  |  |  |  |  | Activity [9]: inactive; Activity [10]: inactive; Activity [11]: inactive; Activity [12]: inactive; Activity [13]: inactive; Activity [14]: inactive; Activity [15]: inactive; Activity [16]: inactive; Activity [17]: inactive; Activity [18]: inactive
12 | 15.2 µg/mL (≈ 44.9 µM) | 18.5 µg/mL (≈ 54.7 µM) | 19.6 µg/mL (≈ 57.9 µM) | 20.2 µg/mL (≈ 59.7 µM) | 308.2 µg/mL (≈ 911 µM) | 993.66 µg/mL (≈ 2940 µM) | N#CC1=C(N)OC(c2c[nH]c3ccccc23)=C(C#N)C1c1ccccc1 (centres undefined) | 22 mm | 16 mm | 18 mm | 18 mm | 38% | 46% | 49.7% | 51.2% | 14.4% | 19.3% | 24.5% | 26.7% | 
13 | 15.4 µg/mL (≈ 41.8 µM) | 24.5 µg/mL (≈ 66.5 µM) | 23.4 µg/mL (≈ 63.5 µM) | 19.6 µg/mL (≈ 53.2 µM) | < 50 µg/mL | 858.69 µg/mL (≈ 2330 µM) | COc1ccc(C2C(C#N)=C(N)OC(c3c[nH]c4ccccc34)=C2C#N)cc1 (centres undefined) | 21 mm | 16 mm | 18 mm | 19 mm | 53.6% | 56.9% | 59.9% | 60.2% | 12.4% | 20% | 26.4% | 28.7% | 
